The list is not random: actives were taken first. Their share in the collection is about 2.2%.
FGF22 binding-1 = FGF22 (human) thermal shift binding. Q9HCT0. recombinant FGF22 thermal shift, SYPRO orange fluorescence; percent of sucrose octasulfate shift, DMSO zero. activity (Tm shift, normalised), % at 9.99 µM. actives 1.5% (n = 340,000);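 active = mean Tm shift, scaled 0 neutral to 100 positive control, at about 1.3% or above, every replicate too, limit read from the data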
Target sequence (Q9HCT0 whole entry, looked up): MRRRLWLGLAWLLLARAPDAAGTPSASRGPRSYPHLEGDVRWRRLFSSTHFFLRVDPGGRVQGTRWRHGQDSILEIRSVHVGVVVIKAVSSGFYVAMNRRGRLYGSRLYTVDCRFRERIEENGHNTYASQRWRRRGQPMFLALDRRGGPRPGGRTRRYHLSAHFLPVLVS
697 NFkB inh = lowers PMA/ionomycin-induced NF-kB signal in 697 B cells. 697 B-cell NF-kB luciferase reporter, 16 h. inhibition, % at 4 µM. actives 0.33% (n = 330,000). AID 435022; in the data active = inhibition above about 35%
miR122 inh = inhibitors of miR-122 in Huh7 cells; Huh7 miR-122 Renilla luciferase sensor, 48 h; neutral wells = 0, positive control = 100; activation (reporter increase), % at 12.5 µM; actives 0.3% (n = 340,000); AID 602342;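 active = mean replicate activation score at least 90 and every replicate individually at or above 90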;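 also: higher luciferase means less miR-122 activity so hits act as miR-122 inhibitors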
NR2E3 ag-1 = activates human photoreceptor nuclear receptor NR2E3; AID 2300; GST-NR2E3/biotin-RetCOR TR-FRET, 1536-well; inhibition of corepressor binding, % at 4.78 µM; Q9Y5X4; actives 0.12% (n = 320,000);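 active = percent inhibition above the cutoff of mean plus 3 SD of all tested compounds, set per screening campaign, cut at about 20% in these data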;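 also: 0% = DMSO wells and 100% = biotin wells as full block of FRET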
Target sequence (Q9Y5X4 whole entry, looked up): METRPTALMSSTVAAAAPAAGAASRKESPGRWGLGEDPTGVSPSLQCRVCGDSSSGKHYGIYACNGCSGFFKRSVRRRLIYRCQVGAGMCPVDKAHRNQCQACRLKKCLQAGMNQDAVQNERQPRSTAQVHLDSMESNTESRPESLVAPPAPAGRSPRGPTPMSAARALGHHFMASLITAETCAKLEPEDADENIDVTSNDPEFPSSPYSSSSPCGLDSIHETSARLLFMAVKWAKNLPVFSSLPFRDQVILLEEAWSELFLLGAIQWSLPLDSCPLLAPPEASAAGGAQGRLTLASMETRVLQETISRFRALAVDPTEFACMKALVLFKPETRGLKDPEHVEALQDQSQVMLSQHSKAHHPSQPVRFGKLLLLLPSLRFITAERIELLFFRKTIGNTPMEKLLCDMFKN
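system = GST-tagged NR2E3 plus biotinylated RetCOR corepressor | input = 1.35 nM GST-NR2E3 | also added = 7 nM biotin-RetCOR | schedule = 5 h incubation at 4 °C | measured by = TR-FRET with europium anti-GST and streptavidin-D2, 340 nm excitation | read-out = percent loss of FRET ratio relative to control wells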
NR2E3 ag-2 = agonists of human NR2E3 nuclear receptor | Q9Y5X4 | CHO-S Gal4-NCOR/VP16-NR2E3 two-hybrid, luciferase | inhibition of corepressor binding, % at 3.98 µM | actives 0.35% (n = 360,000) | AID 602229;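 active = inhibition above the mean of all tested compounds plus 3 SD, cut at about 70% in these data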;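 also: 0% = DMSO with NR2E3 transfected cells and 100% = cells lacking NR2E3 construct; higher means lower luciferase signal from less NR2E3 corepressor binding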
Jurkat NFkB inh = inhibitors of the PMA/ionomycin-induced NF-kB reporter in Jurkat cells | inhibition, % at 4 µM | AID 435003 | actives 0.53% (n = 330,000) | PMA/ionomycin-induced NF-kB luciferase reporter, luminescence; in the data active = inhibition above about 50%
FGF22 binding-2 = binders of human FGF22 by thermal shift. shares compounds with FGF22 binding-1. actives 2% (n = 1,000). AID 720646. recombinant FGF22 thermal shift, SYPRO orange fluorescence. thermal shift activity, °C (ΔTm) at 38 µM;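 active = fitted rise in melting shift crosses a set limit at or below the top valid dose tested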
SYPRO no-protein = shows thermal shift signal without protein, FGF22 counter-screen. shares compounds with FGF22 binding-1. compound-only SYPRO orange thermal shift counter-screen, no protein. AC50, µM (top dose mostly 38 µM). actives 2% (n = 1,000). AID 743019;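 active = rising signal whose fitted curve reaches the 0.54 level within the top valid dose, showing a melting point, actives reach about 13 µM in these data; inactive = the rest, including activity in the opposite direction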; also: value is where the raw curve crosses a fixed level and not half-maximal
The depositor's hits bear a star; i = inactive; · = no result shown; [ ] = another dose, or the depositor's remark.

SMILES	FGF22 binding-1	697 NFkB inh	miR122 inh	NR2E3 ag-1	NR2E3 ag-2	Jurkat NFkB inh	FGF22 binding-2	SYPRO no-protein
CN(C)CC(=O)N1CCCCN2[C@H](CO)[C@H](c3ccc(/C=C/c4ccccc4)cc3)[C@H]2C1	0.1	·	-27.6[16.7 µM]	·	·	·	·	·
CNC(=O)C[C@@H]1CC[C@@H]2[C@H](COC[C@@H](O)CN2Cc2ccncc2)O1	0.3	·	1.3[16.7 µM]	·	·	·	·	·
O=C1CC(Cc2ccccc2)C(=O)N1CCc1ccc2c(c1)OCO2 (centres undefined)	·	-6.8	5.2	-0.4	-17.6	-3.9	·	·
O=C([C@@H]1[C@@H](CO)[C@@H]2Cn3c(ccc(-c4cccnc4)c3=O)[C@@H]2N1CCC(F)(F)F)N1CCOCC1	0.0	·	·	·	·	·	·	·
C/C=C/c1ccc([C@H]2[C@@H](CO)N[C@@H]2CN(CC(C)C)C(=O)c2ccccn2)cc1	0.4	·	-75.0[16.7 µM]	·	·	·	·	·
CCN(CC)c1ccc2cc(S(=O)(=O)c3ccc(Cl)cc3)c(=O)oc2c1	24.1*	-28.7	-6.4	2.8	-9.7	1.9	-0.141	i
Cc1cccc(OC(C)C(=O)Nc2ccc3c(c2)OCCO3)c1 (centres undefined)	2.1*	·	-1.0	·	-0.7	·	-0.029	i
C[C@H](CO)N1C[C@H](C)[C@@H](CN(C)S(=O)(=O)c2ccccc2)Oc2c(NC(=O)C3CC3)cccc2C1=O	2.6*	·	15.4[16.7 µM]	·	1.6	·	0.092	i
NC(=O)CSc1nnc(-c2ccccn2)n1Cc1ccco1	0.0	-13.7	7.3	-1.7	-21.0	-9.3	·	·
COCc1cc(C)nc(OCC(=O)N/N=C/c2ccc(C)cc2)c1C#N	0.1	-12.6	·	-2.3	-32.4	25.9	·	·
CCC(=O)N(C)C[C@H]1Oc2cc(-c3ccncc3)ccc2S(=O)(=O)N([C@@H](C)CO)C[C@H]1C	-0.1	·	5.6[16.7 µM]	·	·	·	·	·
Cn1c(=O)[nH]c(=O)c2c1nc(SCC(O)CO)n2CCCc1ccccc1 (centres undefined)	1.4*	-16.8	2.7	1.3	13.4	0.7	0.026	i
CC(C)NC(=O)N[C@H]1CC[C@@H](CC(=O)O)O[C@@H]1CO	1.5*	·	8.9[16.7 µM]	·	·	·	0.097[42 µM]	i
C[C@H]1CN([C@@H](C)CO)C(=O)Cc2cc(NC(=O)c3ccncc3)ccc2O[C@H]1CN(C)CC1CCCCC1	-0.1	·	-10.4[16.7 µM]	·	·	·	·	·
Cc1ccc(-c2c[n+](CC(=O)Nc3ccc(C)cc3C)c3n2CCC3)cc1	13.9*	-10.5	3.4	4.0	4.1	15.1	0.242	i
C[C@@H]1CN([C@@H](C)CO)C(=O)c2cc(NC(=O)Nc3ccc4c(c3)OCO4)ccc2O[C@H]1CN(C)S(=O)(=O)c1ccccc1	0.2	·	8.3[16.7 µM]	·	·	·	·	·
Cc1nc2ccc(NC(=O)c3ccc(C)c(S(=O)(=O)N4CCOCC4)c3)cc2s1	1.6*	12.5	-6.0	-0.6	-55.8	-2.6	0.043	i
COc1ccc2c(CC(=O)NNC(=O)c3ccc(O)cc3)coc2c1	1.6*	21.4	·	·	-22.5	9.8	-0.384	i
CCC(=O)N1CC[C@H]2[C@@H]1c1cc(-c3cccc(OC)c3)ccc1N(C)[C@H]2CO	0.1	·	3.4[16.7 µM]	·	·	·	·	·
COc1ccccc1NC(=O)c1ccc(NC(=O)COC(=O)c2ccc(O)cc2)cc1	1.7*	8.1	13.3	0.3	-18.2	-14.3	0.009	i
Cc1ccc(S(=O)(=O)Nc2cccc(S(=O)(=O)Nc3ccccc3C(=O)O)c2)c(C)c1	1.4*	-2.9	-2.3	·	-4.0	-9.1	-0.06	i
COc1ccc(CN2C(=O)N(c3ccc(OC)cc3)C(=O)C2CC(=O)Nc2ccccc2)cc1 (centres undefined)	1.4*	-8.7	-3.3	-4.1	-10.9	-9.4	-0.539	i
C[C@H]1CN([C@@H](C)CO)C(=O)CCCn2cc(nn2)CO[C@@H]1CN(C)Cc1cccc(C(=O)O)c1	1.3*	·	11.7[16.7 µM]	·	·	·	-0.018	i
O=C(CC(F)(F)F)N1C[C@@H]2[C@H](c3ccccc31)[C@@H](CO)N2C(=O)C1CCOCC1	0.2	·	0.0[16.7 µM]	·	·	·	·	·
CO[C@H](CN(C)S(=O)(=O)c1cccc(Cl)c1)[C@H](C)CN([C@H](C)CO)S(=O)(=O)c1cccc(Cl)c1	2.0*	·	·	·	·	·	-0.036[42 µM]	i
SMILES	FGF22 binding-1	697 NFkB inh	miR122 inh	NR2E3 ag-1	NR2E3 ag-2	Jurkat NFkB inh	FGF22 binding-2	SYPRO no-protein
C[C@@H]1CN([C@@H](C)CO)C(=O)c2cccc(NC(=O)C3CC3)c2O[C@H]1CN(C)Cc1ccncc1	1.2*	·	4.6[16.7 µM]	·	·	·	0.096	i
O=C(C[C@@H]1CC[C@H](NC(=O)C2CCC2)[C@H](CO)O1)NCC1CC1	0.3	·	2.7[16.7 µM]	·	·	·	·	·
CCCCNC(=O)C1(C)CCCCN1C(=O)c1c(F)ccc(C)c1F (centres undefined)	1.7*	·	0.3	·	37.6	·	0.187	i
CCCN(C)C[C@H]1OCCCC[C@@H](C)Oc2ccc(N(C)C)cc2C(=O)N([C@@H](C)CO)C[C@H]1C	-0.8	·	0.6[16.7 µM]	·	·	·	·	·
O=C(N/N=C/c1ccc(-c2cccc([N+](=O)[O-])c2)o1)c1ccc([N+](=O)[O-])cc1	1.6*	2.7	·	0.9	5.5	8.9	-0.096	i
C[C@@H]1CN([C@@H](C)CO)C(=O)c2cccc(N(C)C)c2O[C@H]1CN(C)Cc1ccc(C(=O)O)cc1	2.7*	·	3.9[16.7 µM]	·	·	·	0.162[42 µM]	i
COc1ccc(Oc2ccc3c(C(F)(F)F)cc(C(F)(F)F)nc3n2)cc1	·	-0.8	-5.0	-0.5	11.9	-6.2	·	·
COc1ccc(C(=O)N2CCCCC2)cc1S(=O)(=O)Nc1cccc(C(=O)O)c1	1.7*	-11.3	-1.8	6.8	5.5	-10.5	0.216	11.4µM*
CN(C)C(=O)c1cccc(-c2ccc([C@@H]3[C@@H](CO)N4CCCCN(CC5CCOCC5)C[C@H]34)cc2)c1	-0.7	·	4.4[16.7 µM]	·	·	·	·	·
COc1cc(OC)c(S(=O)(=O)NCc2ccco2)cc1S(=O)(=O)NCc1ccco1	·	-2.4	40.0	2.5	1.2	-3.9	·	·
CC(C)(CNCc1ccccc1)NS(=O)(=O)c1ccc(Cl)cc1	2.1*	18.0	-3.3	·	-18.1	4.5	0.057	i
N#C[C@H]1[C@@H](c2ccc(C#CCC3CCCC3)cc2)[C@H](CO)N1C(=O)CN1CCOCC1	19.2*	·	·	·	·	·	0.21[42 µM]	i
Cc1nc2ccc([N+](=O)[O-])cc2s1	0.6	8.9	·	1.9	-29.3	12.6	·	·
N/C(=N\OCC(=O)Nc1ccc(F)c(Cl)c1)c1ccccc1	1.6*	3.0	·	·	4.9	5.0	0.33	i
Cc1ccc(/C=C2\SC(=S)N(c3cccnc3)C2=O)o1	-0.1	11.6	-10.0	-3.2	1.9	-9.3	·	·
CCCCNC(=O)c1onc(CSc2ccc(F)c(F)c2)c1C(=O)NCCCC	30.9*	9.6	11.2	3.6	-41.9	5.8	0.026	6.27µM*
Cc1noc(C)c1NC(=O)N(C)C[C@@H]1Oc2ncc(C#CCN(C)C)cc2C(=O)N([C@H](C)CO)C[C@H]1C	-0.1	·	20.2[16.7 µM]	·	·	·	·	·
